Our source for the AC50, IC50 and Activity values is ChEMBL document CHEMBL1147681, “Identification of a terphenyl derivative that blocks the cell cycle in the G0-G1 phase and induces differentiation in leukemia cells” (J Med Chem, 2006).

Active and inactive are the calls of the source. No cut-off for these calls is given here.

Usually AC50 stands for the concentration at which the activity in the assay is half-maximal. What is called IC50 is the concentration that gives 50% inhibition. A low value points to greater potency.

Assay [1] has as its system HL-60. In words: Proapoptotic activity against human HL60 cell line. Format: functional, cell-based. An outline of the steps: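 Apoptosis assessed by morphological assay and annexin V test. AC50 is the concentration inducing apoptosis in 50% of cells.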
For assay [2], the system named is HL-60. In words: Antiproliferative activity against human HL60 cell line. Format: functional, cell-based. An outline of the steps: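 Cell growth inhibition measured by counting cells with an automatic cell counter in sensitive HL60, MDR HL60R and Bcr-Abl-expressing K562 cells. IC50 is the concentration inhibiting 50% of cell growth.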
Assay [3] has as its system HL-60. In words: Cell cycle arrest in human HL60 cells by accumulation at G2/M phase at 20 uM. It is filed as functional, cell-based. In outline:
(§1)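 HL60 cells were stained with propidium iodide and analysed by flow cytometry for sub-G0-G1, G0-G1, S and G2-M peaks against untreated control. Exposures were 50 µM for 8 h or 24 h, 10 µM for 96 h, and 20 or 30 µM for 24 h.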

Assay [4] concerns HL-60. In words: Cell cycle arrest in human HL60 cells by accumulation at G2/M phase at 10 uM. Format: functional, cell-based. In outline: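 HL60 cells exposed for 24 h at 10 µM, stained with propidium iodide, and analysed by flow cytometry for DNA content. Sub-G0-G1 (apoptotic), G0-G1, S and G2-M peaks compared with untreated HL60 cells.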
The test system of assay [5] is HL-60. In words: Cell cycle arrest in human HL60 cells by accumulation at S phase at 30 uM. It is filed as functional, cell-based. In outline: as §1
Assay [6] concerns HL-60. As to the kind of experiment: Induction of differentiation of human HL60 cells at 10 uM measured as expression of monocytic marker CD14 after 4 days. Format: functional. An outline of the steps: (§2)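 HL60 cells exposed to 10 µM compound; CD14 (monocytic), CD11b and CD11c (granulocytic) surface expression measured by flow cytometry, as percentage of positive cells versus untreated control. Read-out given as 72 h in text, 4 days in table.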

Assay [7] concerns HL-60. In words: Induction of differentiation of human HL60 cells at 10 uM measured as expression of granulocytic marker CD11b after 4 days. It is filed as functional. In outline:
as §2

Assay [8] relates to HL-60. In words: Induction of differentiation of human HL60 cells at 10 uM measured as expression of granulocytic marker CD11c after 4 days. Format: functional. In outline:
as §2

In assay [9] the test system is HL-60. In words: Cell cycle arrest in human HL60 cells by accumulation at G0/G1 phase at 10 uM after 96 hrs. Format: functional, cell-based. An outline of the steps:
as §1

Assay [10] deals with HL-60. In words: Cell cycle arrest in human HL60 cells by accumulation at G0/G1 phase at 50 uM after 8 hrs. Format: functional, cell-based. In outline: as §1

For the compound `COc1cc(OC)cc(-c2ccccc2-c2ccc(O)cc2)c1`, the activity in the assay on HL-60 [1] was half-maximal at 10 µM (AC50). This compound also showed a concentration for half-maximal inhibition (IC50) in the assay with HL-60 [2] of 5 µM.
On the same counts, the results for `CCOc1cc(/C=C/c2cc(OC)cc(OC)c2)ccc1O` are 18 µM and 11 µM.
The matching figures for `COc1cc(/C=C/c2cccc(O)c2)cc(OC)c1`: 58 µM and 23 µM.
Take `Oc1ccc(-c2ccccc2-c2cc(O)cc(O)c2)cc1`: in the assay with HL-60 [3], the result was Active. In the assay on HL-60 [1], this compound yielded an AC50 of 9 µM. The compound also yielded an IC50 in the assay on HL-60 [2] of 3.5 µM.
`COc1cc(OC)cc(-c2ccc(-c3ccc(O)cc3)cc2)c1`: in the assay with HL-60 [1], half-maximal activity (AC50) was put at 30 µM. In the assay with HL-60 [2], this compound yielded an IC50 of 2.5 µM.
On the same counts, the results for `COc1ccc(-c2ccccc2-c2cc(OC)cc(OC)c2)cc1` are 15 µM and 7 µM.
On to `COc1cc(/C=C/c2cc(C(C)(C)C)c(O)c(C(C)(C)C)c2)cc(OC)c1`, for which the AC50 in the assay with HL-60 [1] is above 100 µM. In the assay on HL-60 [2], this compound yielded an IC50 of 84 µM.
On the same counts, the results for `COc1cc(/C=C/c2ccccc2O)cc(OC)c1` are 35 µM and 9 µM.
Regarding `COc1ccc(/C=C/c2cc(OC)cc(OC)c2)cc1` [TRISMETHOXYRESVERATROL], the AC50 with HL-60 [1] came out at 4 µM. The compound also yielded an IC50 with HL-60 [2] of 2.5 µM. Further, the outcome with HL-60 [4] was Active.
`COc1cc(/C=C/c2cc(OC)c(O)c(OC)c2)cc(OC)c1` registered an AC50 in the assay with HL-60 [1] of 79 µM. Moreover, the IC50 with HL-60 [2] turned out to be 20 µM.
The matching figures for `Oc1ccc(-c2cccc(-c3cc(O)cc(O)c3)c2)cc1`: 63 µM and 27 µM.
With `COc1cc(/C=C/c2cccc(OC)c2O)cc(OC)c1`, the outcome in the assay on HL-60 [5] was Active. In addition, the AC50 in the assay with HL-60 [1] was determined as 15 µM. Moreover, the IC50 in the assay on HL-60 [2] stood at 3.5 µM.
For `COc1ccc(-c2ccc(-c3cc(OC)cc(OC)c3)cc2)cc1`, the AC50 in the assay on HL-60 [1] is above 100 µM. In the assay on HL-60 [2], this compound came in with an IC50 of 75 µM.
On the same counts, the results for `COc1cc(OC)cc(-c2cccc(-c3ccc(O)cc3)c2)c1` are 23 µM and 4.8 µM.
As for `COc1cc(OC)cc(-c2ccc3cc(OC)ccc3c2)c1`, the activity with HL-60 [1] was half-maximal at 91 µM (AC50). In addition, the IC50 in the assay with HL-60 [2] was found to be 76 µM.
With `Oc1ccc(/C=C/c2cc(O)cc(O)c2)cc1` [RESVERATROL], the Activity worked out at 23% in the assay on HL-60 [6], 24% in the assay on HL-60 [7] and 22% with HL-60 [8].
Consider `COc1cc(OC)cc(-c2ccc3cc(O)ccc3c2)c1`, for which the AC50 with HL-60 [1] amounted to 19 µM. In the assay with HL-60 [2], the IC50 amounted to 10 µM.
On the same counts, the results for `Oc1cc(O)cc(-c2ccc3cc(O)ccc3c2)c1` are 48 µM and 28 µM.
The matching figures for `COc1cc(/C=C/c2cc(Cl)ccc2O)cc(OC)c1`: 29 µM and 14 µM.
With `Oc1ccc(-c2ccc(-c3cc(O)cc(O)c3)cc2)cc1`, the outcome in the assay on HL-60 [9] and in the assay with HL-60 [10] was Active. In addition, the Activity was found to be 58% in the assay on HL-60 [6], 62% in the assay with HL-60 [7] and 60% in the assay on HL-60 [8]. Moreover, half-maximal activity with HL-60 [1] (AC50) was put at 25 µM. Moreover, in the assay on HL-60 [2], the midpoint of inhibition, the IC50, lay at 7 µM.
For `COc1ccc(-c2cccc(-c3cc(OC)cc(OC)c3)c2)cc1`, the AC50 with HL-60 [1] was above 100 µM. Moreover, in the assay on HL-60 [2], the midpoint of inhibition, the IC50, lay at 50 µM.
In the assay with HL-60 [1], `COc1cc(/C=C/c2ccc(O)cc2)cc(OC)c1` [PTEROSTILBENE] returned an AC50 of 75 µM.
